Measurements published in ChEMBL document CHEMBL4196176, “Structure-Based Design of MptpB Inhibitors That Reduce Multidrug-Resistant Mycobacterium tuberculosis Survival and Infection Burden in Vivo” (J Med Chem, 2018).
Activity calls are given as the source filed them. The rule behind the calls is not given here.

What was measured:
Cavia porcellus [1] = assay: Cmax in Dunkin Hartley guinea pig at 8 mg/kg, po after 0.25 hrs post dose; format: ADME, organism-based; design: dose 8 mg/kg, route oral; conditions: in vivo
Cavia porcellus [2] = assay: Cmax in Dunkin Hartley guinea pig at 4 mg/kg, ip after 0.5 hrs post dose; format: ADME, organism-based; design: dose 4 mg/kg, route intraperitoneal; conditions: in vivo
[3] = Drug uptake in Hartley Duncan guinea pig lungs at 100 mg/kg, po measured at 2 hrs; format: ADME, organism-based, Cavia porcellus; conditions: lung, read-out: Drug uptake
Summary of the method: (§1)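 Guinea pigs (n = 5) given 100 mg/kg orally once daily for 7 days. Plasma and lung drug levels measured at 2 h and at 24 h after the last dose, as peak and trough.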

Cavia porcellus [4] = assay: Oral bioavailability in Dunkin Hartley guinea pig at 8 mg/kg; format: ADME, organism-based; conditions: in vivo
[5] = system: Mycobacterium tuberculosis; assay: (§2) Antimycobacterial activity against Mycobacterium tuberculosis H37Rv infected in chronic TB infection induced Hartley Duncan guinea pig model assessed as reduction of granulomatous infiltration in lungs at 100 mg/kg/day, po administered at 24 hrs post infection measured after 56 days post infection by hematoxylin and eosin staining-based assay; format: functional, organism-based
Summary of the method: (§3)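 Chronic aerosol model (63 CFU; oral 100 mg/kg daily for 4 weeks from day 28). Lungs and spleens inspected at 56 days post infection. Tissue fixed in formalin, paraffin-embedded, cut at about 5 μm and stained with hematoxylin and eosin; lesions and granulomas compared with vehicle.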

[6] = Permeability of the compound at 200 uM after 5 hrs by PAMPA assay; format: ADME; conditions: read-out: permeability
[7] = system: Mycobacterium tuberculosis; assay: as §2, with “in necrotic lesions” for “of granulomatous infiltration”; format: functional, organism-based; summary of the method: as §3
[8] = Plasma concentration in Hartley Duncan guinea pig at 100 mg/kg, po measured at 24 hrs; format: ADME, organism-based, Cavia porcellus; summary of the method: as §1
Cavia porcellus [9] = assay: Half life in Dunkin Hartley guinea pig at 4 mg/kg, ip; format: ADME, organism-based; conditions: in vivo
[10] = Plasma concentration in Hartley Duncan guinea pig at 100 mg/kg, po measured at 2 hrs; format: ADME, organism-based, Cavia porcellus; summary of the method: as §1
[11] = target: T1, Phosphotyrosine protein phosphatase (Mycobacterium tuberculosis) (UniProt A0A045ISB3); assay: Inhibition of RFP expressing Mycobacterium tuberculosis H37Rv ATCC 35837 ptpB infected in mouse RAW264.7 cells assessed as prolongation association of PI3P to FYVE2X-FGFP on bacterial phagosome at 80 uM by live-cell imaging method; format: cell-based
T1 sequence (whole entry): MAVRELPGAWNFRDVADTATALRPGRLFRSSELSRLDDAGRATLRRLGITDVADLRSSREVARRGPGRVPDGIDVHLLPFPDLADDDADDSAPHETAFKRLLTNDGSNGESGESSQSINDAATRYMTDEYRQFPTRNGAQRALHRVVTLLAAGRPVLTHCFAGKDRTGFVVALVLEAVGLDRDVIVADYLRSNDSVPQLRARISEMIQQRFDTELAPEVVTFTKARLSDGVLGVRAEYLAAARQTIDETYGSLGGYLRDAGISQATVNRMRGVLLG
Summary of the method: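 RAW264.7 cells transfected with EGFP-2xFYVE plasmid using JetPEI. Next day infected with RFP-M. tuberculosis H37Rv at MOI 5:1, with compound at 80 μM added together with the bacteria. Imaged live immediately, every 30 s, to follow PI3P on phagosomes.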

[12] = system: Mycobacterium tuberculosis; assay: Antibacterial activity against Mycobacterium tuberculosis H37Rv infected in chronic TB infection induced Hartley Duncan guinea pig model assessed as log reduction in bacterial burden in spleen at 100 mg/kg/day, po administered at 24 hrs post infection measured after 4 weeks post infection; format: functional
Summary of the method: (§4)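 Guinea pigs infected by aerosol with 63 CFU M. tuberculosis, 5 per group, and left untreated for 28 days; baseline lung and spleen burden taken at day 28. Compound (100 mg/kg) or vehicle then given orally daily for 4 weeks. Lung and spleen CFU compared with vehicle.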

[13] = system: Mycobacterium tuberculosis; assay: as §2, with “reduction” for “reduction of granulomatous infiltration”, “necrotic lesions in spleen” for “lungs”; format: functional, organism-based; summary of the method: as §3
[14] = system: Mycobacterium tuberculosis; assay: Antibacterial activity against Mycobacterium tuberculosis H37Rv infected in acute TB infection induced Hartley Duncan guinea pig model assessed as log reduction in bacterial burden in lungs at 100 mg/kg/day, po administered at 24 hrs post infection measured after 4 weeks post infection; format: functional
Summary of the method: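 Guinea pigs infected by aerosol with 96 CFU M. tuberculosis H37Rv, 4 per group. Compound (100 mg/kg) or vehicle given orally daily for 4 weeks from 24 h post infection. Lung bacterial burden measured relative to vehicle.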

[15] = system: Mycobacterium tuberculosis; assay: Antibacterial activity against Mycobacterium tuberculosis H37Rv infected in chronic TB infection induced Hartley Duncan guinea pig model assessed as log reduction in bacterial burden in lungs at 100 mg/kg/day, po administered at 24 hrs post infection measured after 4 weeks post infection; format: functional; summary of the method: as §4
[16] = target: T1, Phosphotyrosine protein phosphatase (Mycobacterium tuberculosis); assay: Inhibition of Mycobacterium tuberculosis H37Rv ATCC 35837 ptpB infected in human THP1 cells assessed as reduction in intracellular bacterial burden at 20 to 100 uM after 72 hrs post infection relative to DMSO-treated control; format: cell-based
Summary of the method: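 PMA-differentiated THP1 cells (1 × 10^6/well) in RPMI with 10% FBS. Inhibitor (0, 20 or 80 μM in DMSO) added, then infected with thawed M. tuberculosis at MOI 1:1 for 3 h and washed 4 times. Medium and inhibitor renewed at 24 h. Cells lysed in 0.05% SDS at 72 h; CFU plated in duplicate and counted after 3 weeks. Triplicate.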

[17] = system: Mycobacterium tuberculosis; assay: as §2, with “spleen” for “lungs”; format: functional, organism-based; summary of the method: as §3
Cavia porcellus [18] = assay: AUCinfinity in Dunkin Hartley guinea pig at 8 mg/kg, po; format: ADME, organism-based; design: dose 8 mg/kg, route oral, time infinity; conditions: in vivo
Cavia porcellus [19] = assay: Toxicity in Hartley Duncan guinea pig assessed as body weight increase at 50 to 100 mg/kg/day, po administered for 7 days; format: organism-based; conditions: in vivo, 168 h
Summary of the method: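 Male Hartley guinea pigs (n = 5) given the compound orally once daily for 7 days at 50 or 100 mg kg–1, as a pre-infection tolerability study. Animals were monitored for adverse drug effects and body-weight change. Plasma and lung drug levels were taken at 2 and 24 h after the last dose.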

Cavia porcellus [20] = assay: AUCinfinity in Dunkin Hartley guinea pig at 4 mg/kg, ip; format: ADME, organism-based; design: dose 4 mg/kg, route intraperitoneal, time infinity; conditions: in vivo
[21] = Kinetic solubility of the compound after 90 mins; format: physicochemical; conditions: 1.5 h
Cavia porcellus [22] = assay: Half life in Dunkin Hartley guinea pig at 8 mg/kg, po; format: ADME, organism-based; conditions: in vivo
Cavia porcellus [23] = assay: Cmax in Dunkin Hartley guinea pig at 2.5 mg/kg, ip after 0.5 hrs post dose; format: ADME, organism-based; design: dose 2.5 mg/kg, route intraperitoneal; conditions: in vivo
Cavia porcellus [24] = assay: Half life in Dunkin Hartley guinea pig at 5 mg/kg, po; format: ADME, organism-based; conditions: in vivo, BLD = below limit of detection
Cavia porcellus [25] = assay: Oral bioavailability in Dunkin Hartley guinea pig at 5 mg/kg; format: ADME, organism-based; conditions: in vivo
[26] = target: T2, Tyrosine-protein phosphatase non-receptor type 1 (Homo sapiens, UniProt P18031); assay: Inhibition of human PTP1B using pNPP as substrate preincubated for 15 mins followed by substrate addition and measured after 15 mins
T2 sequence (P18031 whole entry): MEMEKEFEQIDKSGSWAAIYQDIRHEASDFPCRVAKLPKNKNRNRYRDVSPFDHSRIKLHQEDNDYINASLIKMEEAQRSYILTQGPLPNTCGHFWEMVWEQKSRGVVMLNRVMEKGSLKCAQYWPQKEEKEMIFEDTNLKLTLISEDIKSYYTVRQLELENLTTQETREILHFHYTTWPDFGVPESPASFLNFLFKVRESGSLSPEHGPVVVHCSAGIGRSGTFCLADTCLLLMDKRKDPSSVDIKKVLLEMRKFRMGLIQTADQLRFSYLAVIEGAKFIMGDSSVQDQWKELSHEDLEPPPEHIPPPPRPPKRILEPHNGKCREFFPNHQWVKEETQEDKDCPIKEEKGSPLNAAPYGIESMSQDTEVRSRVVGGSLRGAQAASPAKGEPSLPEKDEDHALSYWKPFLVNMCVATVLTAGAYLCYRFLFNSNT

Cavia porcellus [27] = assay: AUCinfinity in Dunkin Hartley guinea pig at 5 mg/kg, po; format: ADME, organism-based; design: dose 5 mg/kg, time infinity, route oral; conditions: in vivo, BLD = below limit of detection
Cavia porcellus [28] = assay: Half life in Dunkin Hartley guinea pig at 2.5 mg/kg, ip; format: ADME, organism-based; conditions: in vivo
[29] = Inhibition of Mycobacterium tuberculosis H37Rv His-tagged ptpA expressed in Escherichia coli BL21(DE3) using pNPP as substrate preincubated for 15 mins followed by substrate addition and measured after 15 mins
Summary of the method: (§5)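 His-tagged MptpA/MptpB expressed in E. coli BL21(DE3); VHR and hPTP1B purified as GST fusions with the tag cleaved. 0.5 μg protein in Tris/BisTris/acetate buffer (pH 7 MptpB, 6.5 MptpA, 6 hPTP1B, 5 VHR) with compound at 0–250 μM, 15 min at room temperature. pNPP added to 0.35 mM for 15 min, quenched with NaOH, read at 405 nm against a pNP curve. No-enzyme blanks.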

Cavia porcellus [30] = assay: AUCinfinity in Dunkin Hartley guinea pig at 2.5 mg/kg, ip; format: ADME, organism-based; design: dose 2.5 mg/kg, time infinity, route intraperitoneal; conditions: in vivo
[31] = target: Dual specificity protein phosphatase 3 (Homo sapiens, UniProt P51452); assay: Inhibition of human VHR using pNPP as substrate preincubated for 15 mins followed by substrate addition and measured after 15 mins; summary of the method: as §5
Dual specificity protein phosphatase 3, sequence (P51452 whole entry): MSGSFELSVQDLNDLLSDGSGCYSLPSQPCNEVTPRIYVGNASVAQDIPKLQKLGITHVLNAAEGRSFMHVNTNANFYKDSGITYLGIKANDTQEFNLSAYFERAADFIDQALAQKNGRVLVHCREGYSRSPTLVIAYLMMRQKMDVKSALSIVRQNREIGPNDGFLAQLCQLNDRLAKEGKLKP

Cavia porcellus [32] = assay: Cmax in Dunkin Hartley guinea pig at 5 mg/kg, po after 0.25 hrs post dose; format: ADME, organism-based; design: dose 5 mg/kg, route oral; conditions: in vivo, BLD = below limit of detection
[33] = target: T3, Phosphotyrosine protein phosphatase (Mycobacterium tuberculosis, UniProt A0A045ISB3); assay: Inhibition of Mycobacterium tuberculosis H37Rv His-tagged ptpB expressed in Escherichia coli BL21(DE3) using pNPP as substrate preincubated for 15 mins followed by substrate addition and measured after 15 mins
T3 sequence (A0A045ISB3 whole entry): T1 sequence (whole entry)

[34] = Selectivity ratio of IC50 for human PTP1B to IC50 for Mycobacterium tuberculosis H37Rv His-tagged ptpB
[35] = target: T1, Phosphotyrosine protein phosphatase (Mycobacterium tuberculosis); assay: Inhibition of Mycobacterium tuberculosis H37Rv ATCC 35837 ptpB infected in human THP1 cells assessed as reduction in intracellular bacterial burden at 10 to 80 uM after 72 hrs post infection relative to DMSO-treated control; format: cell-based
Summary of the method: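 PMA-differentiated THP1 cells (1 × 10^6/well, RPMI with 10% FBS and 4 mM L-glutamine) received inhibitor in DMSO, then thawed M. tuberculosis at MOI 1:1. Washed after 3 h; medium and inhibitor renewed at 24 h. At 72 h, lysed in 0.05% SDS; 10-fold dilutions plated in duplicate on 7H10, CFU counted after 3 weeks at 37 °C; triplicate experiments.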

## Cc1onc(C(=O)O)c1-c1cccc(-c2cc(Cl)c(O)c(Cl)c2)c1
Cavia porcellus [1]
  Cmax: 111.099 µg/mL
Cavia porcellus [2]
  Cmax: 31519 ng/mL
[3]
  concentration at 2 h: 623 ng/g
Cavia porcellus [4]
  F: 156%
[5]
  Activity: Active
[6]
  Papp at 5 h, 200 µM: 7.81 ×10⁻⁶ cm/s
[7]
  Activity: Active
[8]
  concentration at 24 h: 35 ng/mL
Cavia porcellus [9]
  t1/2: 1.4 h
[10]
  concentration at 2 h: 1750 ng/mL
[11]
  TIME: < 0.2 h
[12]
  Activity: 1 deltalog10CFU
[13]
  Activity: Active
[14]
  Activity: 0.9 deltalog10CFU
[15]
  Activity: 1 deltalog10CFU
[16]
  inhibition: < 63%
[17]
  Activity: Active
Cavia porcellus [18]
  AUC: 230.407 µg·h/mL
Cavia porcellus [19]
  Activity: > 5%
Cavia porcellus [20]
  AUC: 71854 ng·h/mL
[21]
  Kinetic_solubility: 200 µM
Cavia porcellus [22]
  t1/2: 5.1 h

## Cc1cc(-c2cccc(-c3c(C(=O)O)noc3-c3ccccc3)c2)cc(C)c1O
Cavia porcellus [23]
  Cmax: 197 ng/mL
Cavia porcellus [24]
  t1/2: Bld
Cavia porcellus [25]
  F: < 2.5%
[26]
  IC50: > 100 µM
Cavia porcellus [27]
  AUC: Bld
Cavia porcellus [28]
  t1/2: 1.4 h
[29]
  IC50: 36 µM
Cavia porcellus [30]
  AUC: 399 ng·h/mL
[31]
  IC50: 23.2 µM
Cavia porcellus [32]
  Cmax: Bld

## O=C(O)c1noc(-c2ccccc2)c1-c1ccccc1
[33]
  IC50: 17 µM
[26]
  IC50: 100 µM
[34]
  Ratio IC50: 5.9

## COC(=O)c1c(O)cccc1OC/C=C/c1cccc(-c2cc(C(=O)O)no2)c1 [ISOXAZOLECARBOXYLIC ACID]
[33]
  IC50: 7 µM
[35]
  inhibition: Active
